The source of these data is ChEMBL document CHEMBL1131510, “An endogenous sleep-inducing compound is a novel competitive inhibitor of fatty acid amide hydrolase” (Bioorg Med Chem Lett, 1998).

Data set [1] addresses T1, Fatty-acid amide hydrolase 1 (Homo sapiens, UniProt O00519).
T1 sequence (O00519 whole entry): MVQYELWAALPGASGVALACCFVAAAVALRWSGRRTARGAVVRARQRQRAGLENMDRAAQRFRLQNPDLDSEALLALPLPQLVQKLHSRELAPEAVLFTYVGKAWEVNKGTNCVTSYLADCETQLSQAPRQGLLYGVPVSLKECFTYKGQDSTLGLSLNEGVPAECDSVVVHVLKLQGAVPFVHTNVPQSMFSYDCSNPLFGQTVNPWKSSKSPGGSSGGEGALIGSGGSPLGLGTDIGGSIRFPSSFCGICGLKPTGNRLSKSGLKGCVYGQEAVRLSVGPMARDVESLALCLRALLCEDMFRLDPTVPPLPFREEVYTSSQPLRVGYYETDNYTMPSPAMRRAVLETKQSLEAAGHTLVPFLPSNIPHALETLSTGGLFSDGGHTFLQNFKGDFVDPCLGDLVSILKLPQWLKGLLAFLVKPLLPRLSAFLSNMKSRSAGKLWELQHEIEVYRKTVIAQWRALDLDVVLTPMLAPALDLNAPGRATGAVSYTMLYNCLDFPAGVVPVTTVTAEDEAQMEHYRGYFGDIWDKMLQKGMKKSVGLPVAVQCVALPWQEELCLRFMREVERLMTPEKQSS
Description: Concentration required to inhibit Fatty-acid amide hydrolase (FAAH) at pH 7.0. In a few lines:
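FAAH from solubilized liver plasma membrane extract, assayed at 20-22 °C at pH 7.0. Per the general assay footnote, the reaction buffer contained Tris, EDTA, glycerol and Triton X-100. Read-out was ¹⁴C-oleamide hydrolysis to oleic acid, followed by extraction, TLC separation and scintillation counting. Reaction time courses ran 10 min to 1 h. Only IC50 values are reported at this pH.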

Data set [2] has as its target T1, Fatty-acid amide hydrolase 1. Kind of data set: Inhibitory concentration against Fatty-acid amide hydrolase (FAAH) at pH 9.0. In a few lines:
(§1)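 Hydrolysis of ¹⁴C-oleamide to oleic acid was followed over 30 s to 15 min. Product was extracted, separated by TLC and quantified by scintillation counting.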

Data set [3] shares this target. Description: Compound was tested for inhibitory potency against Fatty-acid amide hydrolase (FAAH) at pH 9.0. The essentials:
as §1

Data set [4] in a line: Acid dissociation constant value for the compound was determined. It is filed as ADME.
Data set [5] deals with T1, Fatty-acid amide hydrolase 1. Kind of data set: Concentration required to inhibit fatty acid amide hydrolase (FAAH) at pH 7.0. In a few lines: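 Performed at pH 7.0 with solubilized liver plasma membrane extract as the FAAH source. ¹⁴C-oleamide breakdown to oleic acid was measured by extraction, TLC separation and scintillation counting. Reaction progress was monitored from 10 min to 1 h, and only IC50 values were derived.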

By IC50 is commonly meant the concentration needed to halve the response being measured. Higher therefore signals weaker potency in that assay. For orientation: Ki means a measure of affinity in units of concentration, obtained from inhibition or displacement. Broadly, the pKa is the pH at which an ionisable group is half protonated. High values mean a weaker acid or stronger base, low ones a stronger acid or weaker base.

In the case of `CCCCCCCOC(=O)CC(=O)CBr`, the IC50 in data set [1] was 2.1 µM; in data set [2] it was 1.5 µM. This compound had a Ki in data set [3] of 0.55 µM.

In turn, `CCCCCC[C@@H](C)OC(=O)CC(=O)CCC` yielded an IC50 in data set [2] greater than 100 µM.

The compound `CCCCCCCCC(=O)CC(C)=O` came in with a pKa in data set [4] of 9. Moreover, the IC50 in data set [2] is greater than 100 µM.

With `CCCCCC[C@H](C)OC(=O)CC(=O)CBr`, half-maximal inhibition in data set [2] (IC50) was put at 4 µM. Further, the Ki in data set [3] came to 1.1 µM.

For `CCCCCCCC/C=C\CCCCCCCC(=O)CBr`, the IC50 was 1 µM in data set [2] and 5.3 µM in data set [5]. This compound showed a Ki in data set [3] of 0.39 µM.

In data set [4], `CCCCCC[C@H](C)OC(=O)CC(C)=O` yielded a pKa of 10.5. In addition, the IC50 in data set [2] is greater than 100 µM.

For `CCCCCC[C@@H](C)OC(=O)CC(=O)CCl`, the results for the IC50 in data set [2] and in data set [5] were 2.9 µM and 0.7 µM, respectively. Besides, the affinity in data set [3], expressed as Ki, was 1.1 µM.

Turning to `CCCCCC[C@@H](C)OC(=O)CC(=O)CBr`, the pKa in data set [4] was 8.5. For the same compound, the IC50 was 3.1 µM in data set [1] and 2.6 µM in data set [2]. The same compound displayed an inhibition constant (Ki) in data set [3] of 0.8 µM.

As to `CCCCCC[C@@H](C)OC(=O)CC(=O)CC`, in data set [2], the IC50 was greater than 100 µM.

On to `CCCCCCCC/C=C\CCCCOC(=O)CC(=O)CBr`, for which the IC50 in data set [2] was 0.6 µM; in data set [5], 2.5 µM. Also, in data set [3], affinity was put at a Ki of 0.19 µM.

`CCCCCC[C@@H](C)OC(=O)CC(O)CBr` (stereo partly drawn) registered a half-maximal inhibitory concentration (IC50) in data set [2] greater than 100 µM.

`CCCCCCCC/C=C\CCCCCCCC(=O)C(F)(F)F`: the IC50 was found to be 0.6 µM in data set [2] and 9.9 µM in data set [5]. In data set [3], this compound had a Ki of 0.25 µM.
